Measurements as given in paper PMC7597899 (Chemical Science, 2020).

Test: Acidity
Assay type: physicochemical
Conditions: aqueous 0.15 M KCl, with or without methanol cosolvent
In short: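 Potentiometric titrations in 0.15 M KCl, titrated with 0.5 M HCl and KOH over pH 2.0–12.0. Samples were ≤0.5 mg and run in triplicate. Standard deviation came from fitting all three replicates. For water-insoluble compounds, methanol was added and the apparent psKa was extrapolated to aqueous pKa by the Yasuda–Shedlovsky procedure.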

Row | pKa | SMILES
1 | 8.43 | CONC(=O)c1n[nH]c2ccccc12 [Compound 1a, O-methyl indazole-3-hydroxamic acid]
2 | 7.21 | CONC(=O)c1nc2ccccc2[nH]1 [Compound 2a, O-methyl benzimidazole-2-hydroxamic acid]
3 | 7.44 | CONC(=O)c1nsc2ccccc12 [Compound 3a, O-Methyl 1,2-benzisothiazole-3-hydroxamic acid]
4 | 6.34 | CONC(=O)c1nc2ccccc2s1 [Compound 4a, O-methyl benzothiazole-2-hydroxamic acid]
